Test results reported in article PMC11734723 (Science Advances, 2025).
Like-named read-outs stand apart in the source and are kept apart here.

Columns and labels:
murine BMSMCs [1] = assay type: cell-based, mouse; details: ELP-004 100 nM
murine BMSMCs [2] = assay: qPCR of osteoclast markers in murine BMSMC-derived osteoclasts; assay type: cell-based, mouse
Procedure, shortened: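 Murine osteoclasts were cultured in mCSF (50 ng/ml) with RANKL (1 or 100 ng/ml) and, where indicated, LTB4 (50 nM) or TNFα (2 ng/ml) and test compound (100 nM), for up to 14 days. Cells were pelleted and RNA was extracted. Then 250 ng RNA was DNase-treated (ezDNase) and reverse-transcribed with Superscript IV for qPCR.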

[3] = tested on: Cch-induced ER Ca2+ release; assay: Carbachol-induced ER Ca2+ release in TRPC-overexpressing HEK293 cells; assay type: cell-based; details: ELP-004 1 nM to 100 μM
mouse TRPC4β = biological target: T1, mouse TRPC4β (Mus musculus, UniProt Q9QUQ5); assay: Whole-cell patch clamp of Englerin A-induced TRPC4 currents in HEK293 cells; assay type: cell-based; details: for decrease of EA-induced TRPC4 current 45 s after the peak: EA 30 nM
T1 sequence (Q9QUQ5 1-890 isoform Q9QUQ5-2): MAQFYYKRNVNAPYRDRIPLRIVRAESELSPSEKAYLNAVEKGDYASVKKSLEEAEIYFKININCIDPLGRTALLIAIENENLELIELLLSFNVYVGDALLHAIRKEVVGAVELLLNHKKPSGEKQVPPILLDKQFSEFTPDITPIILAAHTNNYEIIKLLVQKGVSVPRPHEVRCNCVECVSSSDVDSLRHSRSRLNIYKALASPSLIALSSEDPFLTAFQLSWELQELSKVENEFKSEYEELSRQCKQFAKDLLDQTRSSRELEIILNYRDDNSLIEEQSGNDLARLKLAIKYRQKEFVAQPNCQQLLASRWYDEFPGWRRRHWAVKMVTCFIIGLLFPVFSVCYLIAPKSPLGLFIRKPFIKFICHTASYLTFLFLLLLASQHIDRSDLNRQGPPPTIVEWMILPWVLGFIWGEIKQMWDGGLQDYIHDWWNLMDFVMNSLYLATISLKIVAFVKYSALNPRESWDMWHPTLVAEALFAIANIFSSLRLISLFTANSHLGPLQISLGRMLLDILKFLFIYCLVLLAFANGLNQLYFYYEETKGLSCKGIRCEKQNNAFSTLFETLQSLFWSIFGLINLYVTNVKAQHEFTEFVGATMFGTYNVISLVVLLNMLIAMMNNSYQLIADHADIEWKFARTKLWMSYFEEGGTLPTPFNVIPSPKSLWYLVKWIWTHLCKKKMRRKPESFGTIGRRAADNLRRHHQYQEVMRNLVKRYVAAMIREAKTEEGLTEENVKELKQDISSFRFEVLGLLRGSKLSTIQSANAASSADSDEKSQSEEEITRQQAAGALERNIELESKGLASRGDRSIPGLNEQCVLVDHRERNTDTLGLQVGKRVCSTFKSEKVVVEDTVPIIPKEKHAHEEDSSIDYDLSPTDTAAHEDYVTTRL
Procedure, shortened: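 Whole-cell recordings were made from HEK293 cells transiently expressing mouse TRPC4β, using ramps from −100 to +100 mV (200 ms, every 5 s; holding 0 mV). Pipette: CsCl with BAPTA (free Ca²⁺ 400 nM), pH 7.2; bath pH 7.4. After ~30 s in nominally Ca²⁺-free bath, Englerin A (30 nM) was applied. About 10 s after peak, Englerin A plus test compound (10, 30, 100 or 1000 nM) was perfused for ~90–100 s. Currents were read at ±100 mV.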

TRPC4 = biological target: T2, TRPC4 (Mus musculus, UniProt Q9QUQ5); assay: Carbachol-induced Sr2+ entry in TRPC4-overexpressing HEK293 cells; assay type: cell-based; details: read-out: IC50 of Cch-induced Sr2+ entry; Cch 100 nM, Sr2+ 3 mM
T2 sequence (Q9QUQ5 1-890 isoform Q9QUQ5-2): T1 sequence (Q9QUQ5 1-890 isoform Q9QUQ5-2)
Procedure, shortened: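 HEK293 cells were electroporated with GFP-tagged TRPC4, TRPC5 or TRPC7, plated after 24 h and cultured 48 h under selection; only high-GFP cells were analysed. Coverslip cells were loaded with Fura2 (2 µM) and treated with carbachol (100 nM) plus test compound (0 to 100 µM). Entry was measured after adding Sr²⁺ (3 mM), read as the 340/380 ratio; n = 3 to 5.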

CCC(=O)N(C)c1ccc(Cl)c(Cl)c1 [ELP-004]
effect on TRAP intensity (murine BMSMCs [1]; LTB4/RANKL): completely prevented the increase
effect on number of TRAP-positive cells (murine BMSMCs [1]; LTB4/RANKL): no effect
effect on multinucleation (murine BMSMCs [1]; LTB4/RANKL, days 7 and 14): significant ELP-004–induced decreases
effect on TRAP intensity (murine BMSMCs [1]; RANKL (100 ng/ml)): no impact
effect on number of TRAP-positive cells (murine BMSMCs [1]; RANKL (100 ng/ml)): no impact
effect on number of TRAP-positive cells (murine BMSMCs [1]; TNFα (2 ng/ml)/RANKL (1 ng/ml)): no significant effect
effect on TRAP intensity increases (murine BMSMCs [1]; TNFα/RANKL): severely attenuated
effect on number of multinuclear cells (murine BMSMCs [1]; TNFα/RANKL, P < 0.0005): significantly attenuated
effect on TRAP-positive cells (murine BMSMCs [1]; mCSF (50 ng/ml) only): no effect
effect on TRAP-positive cells (murine BMSMCs [1]; mCSF + RANKL (1 ng/ml)): no effect
changes in LTB4-induced expression of other osteoclast markers (murine BMSMCs [2]; LTB4/RANKL, ELP-004 100 nM): no significant changes
effect on LTB4-induced increase in DC-STAMP expression (murine BMSMCs [2]; LTB4/RANKL, ELP-004 100 nM): no effect
effect on LTB4-induced increase in OC-STAMP expression (murine BMSMCs [2]; LTB4/RANKL, ELP-004 100 nM): no effect
changes in OC-STAMP mRNA expression (murine BMSMCs [2]; RANKL (100 ng/ml), ELP-004 100 nM): no significant changes
effect on DC-STAMP mRNA expression (murine BMSMCs [2]; RANKL (100 ng/ml), day 14, ELP-004 100 nM): Significant inhibition
effect on MMP9 expression (murine BMSMCs [2]; RANKL, day 14, ELP-004 100 nM): inhibited
effect on DC-STAMP expression (murine BMSMCs [2]; TNFα/RANKL, ELP-004 100 nM): abrogated
effect on MMP9 expression (murine BMSMCs [2]; TNFα/RANKL, ELP-004 100 nM): suppressed
effect on OC-STAMP expression (murine BMSMCs [2]; TNFα/RANKL, ELP-004 100 nM): abrogated
effect on other osteoclast markers (murine BMSMCs [2]; TNFα/RANKL, ELP-004 100 nM): no other osteoclast markers
effect on Cch-induced ER Ca2+ release [3]: no effect
decrease of EA-induced TRPC4 current 45 s after the peak (mouse TRPC4β; 10 nM ELP-004, +100 mV): 37%
decrease of EA-induced TRPC4 current 45 s after the peak (mouse TRPC4β; 10 nM ELP-004, −100 mV): 58%
inhibition of EA-induced TRPC4 currents (mouse TRPC4β; 1 μM ELP-004): lost its inhibitory action
inhibition of EA-induced TRPC4 currents at higher concentrations (mouse TRPC4β; 30 and 100 nM ELP-004 versus 10 nM): did not show stronger inhibitory effects
IC50 (TRPC4): 0.172 µM
